Two compounds from ChEMBL document CHEMBL3525985, “Regiospecificity and stereospecificity of human UDP-glucuronosyltransferases in the glucuronidation of estriol, 16-epiestriol, 17-epiestriol, and 13-epiestradiol” (Drug Metab Dispos, 2013) can be followed below.

Common to all, as to type: ADME
Data set [1] has as its target T1, UDP-glucuronosyltransferase 2B17 (Homo sapiens, UniProt O75795).
T1 sequence (O75795 whole entry): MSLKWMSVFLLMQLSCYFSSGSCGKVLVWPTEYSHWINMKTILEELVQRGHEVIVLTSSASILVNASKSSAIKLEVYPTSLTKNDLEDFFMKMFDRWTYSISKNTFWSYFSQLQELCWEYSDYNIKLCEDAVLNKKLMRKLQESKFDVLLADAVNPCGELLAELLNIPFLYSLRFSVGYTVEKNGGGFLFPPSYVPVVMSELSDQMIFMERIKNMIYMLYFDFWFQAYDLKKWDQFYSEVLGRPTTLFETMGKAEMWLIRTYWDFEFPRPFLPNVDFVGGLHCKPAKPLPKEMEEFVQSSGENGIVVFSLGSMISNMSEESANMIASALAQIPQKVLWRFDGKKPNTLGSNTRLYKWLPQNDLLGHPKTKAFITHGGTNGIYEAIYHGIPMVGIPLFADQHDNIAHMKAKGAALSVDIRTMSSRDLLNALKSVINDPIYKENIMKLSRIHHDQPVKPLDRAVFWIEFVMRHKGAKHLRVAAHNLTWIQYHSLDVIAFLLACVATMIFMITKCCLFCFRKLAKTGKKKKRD
Put plainly: Drug metabolism assessed as recombinant human C-terminal His-tagged UGT2B17-mediated estriol-17-glucuronide formation after 15 to 60 mins by Michaelis-Menten equation analysis in presence of UDPGA. The settings on record: recombinant enzyme.

The target of data set [2] is T2, UDP-glucuronosyltransferase 1A10 (Homo sapiens, UniProt Q9HAW8).
T2 sequence (Q9HAW8 whole entry): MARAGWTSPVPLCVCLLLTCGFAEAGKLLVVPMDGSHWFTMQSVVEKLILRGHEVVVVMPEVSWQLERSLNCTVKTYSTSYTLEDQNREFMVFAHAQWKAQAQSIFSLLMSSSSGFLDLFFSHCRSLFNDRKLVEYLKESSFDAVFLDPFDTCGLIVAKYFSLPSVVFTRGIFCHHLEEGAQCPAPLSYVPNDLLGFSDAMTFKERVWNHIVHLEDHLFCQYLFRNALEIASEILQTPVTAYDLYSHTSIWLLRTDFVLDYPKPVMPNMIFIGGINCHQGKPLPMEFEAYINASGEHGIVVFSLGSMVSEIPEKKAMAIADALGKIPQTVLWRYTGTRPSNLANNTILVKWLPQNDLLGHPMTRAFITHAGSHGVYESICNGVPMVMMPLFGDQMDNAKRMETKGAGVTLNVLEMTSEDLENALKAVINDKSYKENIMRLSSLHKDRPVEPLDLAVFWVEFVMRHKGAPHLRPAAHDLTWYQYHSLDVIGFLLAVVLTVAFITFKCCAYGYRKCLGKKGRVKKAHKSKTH
The data set is described as follows: Drug metabolism assessed as recombinant human C-terminal His-tagged UGT1A10-mediated 16-epiestriol-3-glucuronide formation after 15 to 60 mins by Michaelis-Menten equation analysis in presence of UDPGA. The settings on record: recombinant enzyme. A digest of the protocol: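 For kinetics, the aglycone ranged from 0.2 to 300 μM in DMSO (10% final) with 5 mM UDPGA, 10 mM MgCl₂ and 50 mM phosphate pH 7.4. Enzyme was UGT-enriched insect cell membranes. Incubation was 15–60 min at 37°C, in triplicate, keeping substrate consumption ≤10%. Products were measured by HPLC and fitted to Michaelis-Menten. Rates were normalized to expression level.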

Data set [3] addresses T1, UDP-glucuronosyltransferase 2B17. The data set is described as follows: Drug metabolism assessed as recombinant human C-terminal His-tagged UGT2B17-mediated 16-epiestriol-17-glucuronide formation at 5 mg after 5 hrs by NMR spectroscopic analysis in presence of UDPGA.
Data set [4] has as its target T3, UDP-glucuronosyltransferase 1A4 (Homo sapiens, UniProt P22310).
T3 sequence (P22310 whole entry): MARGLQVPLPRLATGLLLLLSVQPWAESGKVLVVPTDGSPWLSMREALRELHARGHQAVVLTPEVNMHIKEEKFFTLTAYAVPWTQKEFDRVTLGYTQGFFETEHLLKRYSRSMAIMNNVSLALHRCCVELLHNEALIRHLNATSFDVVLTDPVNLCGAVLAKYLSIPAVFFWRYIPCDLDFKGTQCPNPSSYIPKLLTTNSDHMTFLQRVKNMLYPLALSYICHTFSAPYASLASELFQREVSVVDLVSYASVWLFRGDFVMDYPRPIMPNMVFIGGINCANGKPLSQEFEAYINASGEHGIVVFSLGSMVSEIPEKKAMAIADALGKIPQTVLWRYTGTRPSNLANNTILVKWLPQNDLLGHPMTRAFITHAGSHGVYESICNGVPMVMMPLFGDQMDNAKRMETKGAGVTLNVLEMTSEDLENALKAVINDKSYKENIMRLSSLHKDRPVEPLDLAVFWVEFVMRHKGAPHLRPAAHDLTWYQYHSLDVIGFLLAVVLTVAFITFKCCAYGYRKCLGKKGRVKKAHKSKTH
Put plainly: Drug metabolism assessed as recombinant human C-terminal His-tagged UGT1A4-mediated 16-epiestriol-16-glucuronide formation at 200 uM after 15 to 60 mins by HPLC analysis in presence of UDPGA. Conditions: recombinant enzyme. A digest of the protocol:
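Screening at a single substrate concentration of 200 μM, in triplicate. The reaction used 5 or 50 µg of UGT-enriched insect cell membranes in 50 mM phosphate pH 7.4 with 10 mM MgCl₂ and 5 mM UDPGA, 10% final DMSO. Incubation was 15–60 min at 37°C. Perchloric acid stopped the reaction and supernatants were analysed by HPLC. Controls lacked UDPGA. Rates were normalized to relative UGT expression level.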

Data set [5] addresses T4, UDP-glucuronosyltransferase 2B7 (Homo sapiens, UniProt P16662).
T4 sequence (P16662 whole entry): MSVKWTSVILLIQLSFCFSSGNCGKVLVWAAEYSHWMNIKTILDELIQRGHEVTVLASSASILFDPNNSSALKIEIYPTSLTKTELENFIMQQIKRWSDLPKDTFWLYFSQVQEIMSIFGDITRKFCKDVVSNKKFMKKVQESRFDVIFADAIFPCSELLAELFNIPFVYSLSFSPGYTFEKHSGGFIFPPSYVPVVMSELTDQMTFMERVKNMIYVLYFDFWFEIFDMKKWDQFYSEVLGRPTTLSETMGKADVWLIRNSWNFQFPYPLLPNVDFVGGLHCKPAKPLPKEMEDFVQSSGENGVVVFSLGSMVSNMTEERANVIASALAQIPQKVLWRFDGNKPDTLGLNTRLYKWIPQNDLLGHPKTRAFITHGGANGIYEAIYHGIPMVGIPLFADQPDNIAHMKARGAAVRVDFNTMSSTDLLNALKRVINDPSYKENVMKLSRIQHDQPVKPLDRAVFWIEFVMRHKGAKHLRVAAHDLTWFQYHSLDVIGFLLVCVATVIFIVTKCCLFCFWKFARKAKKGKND
Put plainly: Drug metabolism assessed as recombinant human C-terminal His-tagged UGT2B7-mediated 16-epiestriol-16-glucuronide formation at 5 mg after 5 hrs by NMR spectroscopic analysis in presence of UDPGA.

Take `C[C@]12CC[C@@H]3c4ccc(O)cc4CC[C@H]3[C@@H]1C[C@@H](O)[C@@H]2O` [ESTRIOL]: the Drug metabolism in data set [1] came out at 4 pmol/min/mg.

As to `C[C@]12CC[C@@H]3c4ccc(O)cc4CC[C@H]3[C@@H]1C[C@H](O)[C@@H]2O` [EPIESTRIOL], the Drug metabolism in data set [2] is reported as 3500 pmol/min/mg; in data set [3], “metabolite_detected”; in data set [4], “metabolite_not_detected”; in data set [5], “metabolite_detected”.
